These results are taken from ChEMBL document CHEMBL1141901, “1-Aryl-4,6-diamino-1,2-dihydrotriazine as antimalarial agent: a new synthetic route” (Bioorg Med Chem Lett, 2005).

pIC50: −log10 of the molar value.

Experiment [1] can be described thus: Inhibitory concentration against cycloguanil sensitive Plasmodium falciparum FJB-D9. Format: functional. Summed up: (§1)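 P. falciparum field isolates (collected from patients, 1990) grown in RPMI 1640 lacking p-aminobenzoic acid and folic acid, with 25 mM HEPES, bicarbonate and 10% human AB+ serum. Compounds tested over 0.0005–100 range, 30 h at 37 °C in candle jar. Schizonts (≥8 nuclei) per 200 asexual parasites counted microscopically in duplicate wells. Inhibition as (1 − Nt/Nc)×100. IC50/IC90 taken from these values.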

A short description of experiment [2]: Inhibitory concentration against Plasmodium falciparum.
In experiment [3] the test system is Plasmodium falciparum. The experiment can be described thus: Inhibitory concentration sensitive Plasmodium falciparum FJB-D9. Format: functional. Summed up:
as §1

The test system of experiment [4] is Plasmodium falciparum. The experiment can be described thus: Inhibitory concentration against Plasmodium falciparum.

The term pIC50 denotes the negative decadic logarithm of the IC50, by convention in mol/L. A high value points to a small IC50. On to `NC1=NC(c2ccccc2)N(c2ccc(F)c(Cl)c2)C(N)=N1` (stereo unspecified), for which the negative logarithm of the IC50 (pIC50) in experiment [1] was 4.06; in experiment [2], 4.09.
With `NC1=NC(c2ccccc2)N(c2ccccn2)C(N)=N1` (stereo unspecified), the negative-log IC50 (pIC50) in experiment [1] is 4.09; in experiment [2] it was 4.28.
With `NC1=NCN(c2ccccn2)C(N)=N1`, the pIC50 is 3.21 in experiment [1] and 3.20 in experiment [2].
For `Cc1ccc(N2CN=C(N)N=C2N)cc1`, in that order: 3.23 and 3.30.
As usually defined, the IC90 is the concentration at which the effect reaches the 90% level. With `CCc1nc(N)nc(N)c1-c1ccc(Cl)cc1` [PYRIMETHAMINE], the pIC50 was 8.80 in experiment [1] and 8.30 in experiment [2]. The IC90 with Plasmodium falciparum [3] came out at 0.006 µM; in the experiment on Plasmodium falciparum [4] it was 0.028 µM.
The corresponding values for `NC1=NCN(c2ccc(F)c(Cl)c2)C(N)=N1` are 4.76, 4.83, 47.6 µM and 49.5 µM.
